Here are results for three molecules from ChEMBL document CHEMBL3351414, “Novel 9'-substituted-noscapines: synthesis with Suzuki cross-coupling, structure elucidation and biological evaluation” (Eur J Med Chem, 2014).

Activity calls are given as the source filed them. No cut-off for these calls is given here.

The target in assay [1] is T1, Tubulin (Bos taurus, UniProt Q6B856+Q862L2+Q862F3). In words: Inhibition of bovine brain tubulin assessed as extent of assembly preincubated for 15 mins by turbidimetry. The procedure, abridged:
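Bovine brain tubulin at 10 µM (1.0 mg/mL) in 0.8 M monosodium glutamate pH 6.6 with 4% DMSO and varying compound was preincubated 15 min at 30 °C, then chilled. GTP was added to 0.4 mM final and the temperature jumped from 0 to 30 °C. Turbidity was followed at 350 nm, scoring either maximum rate or extent of assembly at 20 min.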

Assay [2] concerns HeLa. In words: Antiproliferative activity against human HeLa cells assessed as reduction in cell viability after 72 hrs by MTT assay. In kind it is functional, cell-based. Put shortly:
(§1)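 Cells kept in RPMI-1640 (Jurkat, SEM, RS4;11) or DMEM (A549, HeLa, IGROV-1, HT-29) with 10% FBS plus penicillin/streptomycin. 8×10^3 cells per well were left 18 h at 37 °C in 5% CO2. Medium was then replaced with fresh medium holding graded compound concentrations from 10 mM DMSO stocks. Cells were incubated 72 h and viability read by MTT. IC50 is the mean ± SEM from dose–response curves of at least three independent experiments.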
(Tetrazolium assays rely on reduction of a dye to a coloured formazan, in cell work by metabolically active cells.)

The test system of assay [3] is CA46. The assay is described as follows: Cell cycle arrest in human CA46 cells assessed as accumulation at G2/M phase at 5 times IC50 by flow cytometry. The assay is classed as functional.
Assay [4] relates to HeLa. In words: Disruption of microtubule network in human HeLa cells assessed as induction of spherical morphology at 25 uM after 24 hrs by immunofluorescence microscopy. The assay is classed as cell-based. The procedure, abridged: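 HeLa cells exposed 24 h at 25 µM, fixed in cold 4% formaldehyde for 15 min, and stained with anti-β-tubulin plus Alexa-conjugated secondary antibody, with DAPI counterstain. Cells were imaged by confocal microscopy.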

Assay [5] deals with HeLa. The assay is described as follows: Upregulation of cyclin B protein level in human HeLa cells at 25 uM after 24 hrs by Western blot analysis. In kind it is functional, cell-based. Background: A western blot detects proteins with antibodies after separation by electrophoresis.
The subject of assay [6] is HeLa. In words: Induction of apoptosis in human HeLa cells assessed as reduction in Mcl-1 expression at 25 uM after 24 hrs by Western blot analysis. The assay is classed as functional, cell-based. The procedure, abridged: (§2)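 HeLa cells treated 24 or 48 h at 25 µM, then lysed. 20 µg protein per lane was run on SDS-PAGE and transferred to PVDF. Membranes were probed 2 h at room temperature for cleaved caspase-9, caspase-3, cleaved PARP, Bcl-2, Mcl-1 or Bax, with peroxidase secondary antibody and ECL. β-Actin reprobe served as loading control.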

The test system of assay [7] is CA46. In words: Antiproliferative activity against human CA46 cells assessed as reduction in cell viability after 72 hrs by MTT assay. In kind it is functional, cell-based. The following applies: CA46, 72 h.
Assay [8] concerns HeLa. In words: Induction of DNA damage in human HeLa cells assessed as increase in phosphorylated form of histone gamma-H2A.X level at 25 uM after 24 hrs by Western blot analysis. In kind it is functional, cell-based. Put shortly:
(§3)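 HeLa cells treated 24 or 48 h at 25 µM, then washed in PBS and lysed 30 min on ice. 20 µg protein per lane was resolved on 7.5–15% SDS-PAGE and blotted to PVDF. Blots were probed for cyclin B, p-cdc2 Tyr15, cdc25C and γH2A.X, with β-actin reprobe as loading control and ECL detection.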

For assay [9], the system named is IGROV-1. In words: Antiproliferative activity against human IGROV1 cells assessed as reduction in cell viability after 72 hrs by MTT assay. In kind it is functional, cell-based. The settings on record: IGROV-1, 72 h. The procedure, abridged:
as §1

The subject of assay [10] is HeLa. The assay is described as follows: Induction of apoptosis in human HeLa cells assessed as mitochondrial membrane depolarization at 6.2 to 50 uM using JC-1 staining-based fluorescence assay. The settings on record: TDE = time-dependent effect. The assay is classed as functional, cell-based. The procedure, abridged:
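Mitochondrial membrane potential was read with the JC-1 dye in HeLa cells after 24 or 48 h at graded concentrations. Data are mean ± SEM of three independent experiments.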

For assay [11], the system named is HeLa. In words: Effect on PCM1 protein in human HeLa cells assessed as accumulation of pericentriolar material at 25 uM after 24 hrs by immunofluorescence microscopy. In kind it is functional, cell-based. The procedure, abridged: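 After 24 h at 25 µM, HeLa cells were stained with anti-PCM1 and Alexa-conjugated secondary antibody, with phalloidin-tetramethylrhodamine B for actin and DAPI for nuclei. Cells were imaged by confocal microscopy at 60×.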

For assay [12], the system named is HeLa. The assay is described as follows: Induction of apoptosis in human HeLa cells assessed as reduction in Mcl-1 expression at 25 uM after 48 hrs by Western blot analysis. In kind it is functional, cell-based. The procedure, abridged: as §2
Assay [13] deals with CCRF-CEM. In words: Antiproliferative activity against human CEM cells assessed as reduction in cell viability after 72 hrs by MTT assay. In kind it is functional, cell-based.
In assay [14] the test system is HeLa. The assay is described as follows: Upregulation of aurora kinase A protein level in human HeLa cells at 25 uM after 24 hrs by Western blot analysis. In kind it is functional, cell-based.
The subject of assay [15] is Jurkat. In words: Cell cycle arrest in human Jurkat cells assessed as accumulation at G2/M phase at 10 to 25 uM after 24 hrs by flow cytometry. In kind it is functional, cell-based. Put shortly: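 5×10^5 HeLa or Jurkat cells exposed to graded compound concentrations for 24 h. Cells were fixed in ice-cold 70% ethanol, lysed with RNase A/0.1% Triton X-100 buffer and stained with propidium iodide. DNA content was read by flow cytometry. Phase percentages are mean ± SEM of three independent experiments.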
In general terms: Flow cytometry measures light scatter and fluorescence of single cells or particles in a stream.

The test system of assay [16] is HeLa. In words: Induction of apoptosis in human HeLa cells after 24 to 48 hrs using Annexin-V/PI staining by flow cytometry. In kind it is functional, cell-based.
In assay [17] the test system is CA46. In words: Cell cycle arrest in human CA46 cells assessed as reduction in mitotic index by Giemsa staining method relative to control. The assay is classed as functional. Also noted: scale not given: the % may be the effect or the level left. Put shortly:
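CA46 Burkitt lymphoma cells grown in RPMI 1640 with 17% FBS and 2 mM L-glutamine at 37 °C, 5% CO2, treated 16 h. Cells were swollen 10 min in half-strength PBS, fixed in 0.5% acetic acid–1.5% ethanol, then spread from 25% acetic acid/75% ethanol. Slides were Giemsa-stained. Mitotic cells were those with condensed chromosomes and no nuclear membrane, with ≥200 cells counted per condition.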

Assay [18] has as its system LoVo. In words: Antiproliferative activity against human LoVo cells assessed as reduction in cell viability after 72 hrs by MTT assay. In kind it is functional, cell-based.
In assay [19] the test system is HeLa. In words: Downregulation of cyclin B protein level in human HeLa cells at 25 uM after 48 hrs by Western blot analysis. The assay is classed as functional, cell-based. Put shortly:
as §3

Assay [20] has as its system HeLa. The assay is described as follows: Upregulation of cdc25c protein level in human HeLa cells at 25 uM after 24 hrs by Western blot analysis. In kind it is functional, cell-based.
Assay [21] has as its system HeLa. The assay is described as follows: Downregulation of cdc25c protein level in human HeLa cells at 25 uM after 24 hrs by Western blot analysis. The settings on record: in the assay text read “after 48 hrs” for “after 24 hrs”. In kind it is functional, cell-based. The procedure, abridged: as §3
The subject of assay [22] is HeLa. The assay is described as follows: Induction of DNA damage in human HeLa cells assessed as increase in phosphorylated form of histone gamma-H2A.X level at 25 uM after 48 hrs by Western blot analysis. In kind it is functional, cell-based. Put shortly: as §3
For assay [23], the target named is T1, Tubulin. In words: Displacement of [3H]colchicine from bovine brain tubulin assessed as rate of assembly after 10 mins by liquid scintillation counting.

One may read the IC50 as the concentration that inhibits the measured activity by half. For the molecule `COc1ccc2c(c1OC)C(=O)O[C@@H]2[C@H]1c2c(c(C)c3c(c2OC)OCO3)CCN1C`, the IC50 in assay [1] was greater than 400 µM; in assay [2], 5.2 µM; in assay [7], 18 µM; in assay [9] it was 62.4 µM; in assay [13], 8.8 µM; in assay [18], 66.3 µM. Also, the Activity in [3] is greater than 80%; in [4], 70%; in assay [10] it was “tde”; in [16], “Dose-dependent effect”; in assay [17] it was 38%. In addition, the result in assay [5], in [6], in assay [8], in assay [11], in [12] and in [14] was Active. For the same molecule, in assay [15], the result was Active.
On to `COc1ccc2c(c1OC)C(=O)O[C@@H]2[C@H]1c2c(c(-c3ccc(C)cc3)c3c(c2OC)OCO3)CCN1C`, for which the IC50 in [1] came out at 120 µM; in [2], 12.8 µM; in assay [9], 66.3 µM; in assay [13], 11.8 µM; in [18], 41.8 µM. Besides, the outcome in assay [19], in assay [5], in assay [8], in assay [20], in assay [12] and in assay [21] was Active. Further, the outcome in [14] and in [15] was Active. Further, in assay [6], the result was inactive. The Activity result in assay [10] is “tde”; in assay [16], “Dose-dependent effect”.
Regarding `COc1ccc2c(c1OC)C(=O)O[C@@H]2[C@H]1c2c(c(Br)c3c(c2OC)OCO3)CCN1C`, the IC50 in assay [1] is greater than 400 µM; in assay [2] it was 2.6 µM; in assay [9], 78.2 µM; in [23], greater than 400 µM; in assay [13] it was 2.8 µM; in assay [18], 42.8 µM. For the same molecule, the result in [22], in assay [6], in assay [11], in assay [12] and in assay [21] was Active. Further, the Activity in [4] was 70%; in [10] it was “tde”; in [16] it was “Dose-dependent effect”.
